Source: PubChem BioAssay (Johns Hopkins Ion Channel Center)
Compounds with a hit are over-represented: about 3.5% of the library has one in this group of screens.
RGS4 inh: human RGS4 inhibition; P49798; B-score at 10 µM; 0.45% of 310,000 active; HEK293 M3R/RGS4 inducible, Fluo-4 calcium flux; hits give high values; triggered by carbachol at its EC20;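 active means B-score, a plate-corrected calcium signal, over three deviations above library mean, with baseline fluorescence within five deviations of library mean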;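 further: RGS4 expression induced by doxycycline in cells with stable M3 receptor; B-score is computed from the integrated fluorescence ratio over baseline after carbachol; higher B-score means a larger calcium signal and so more RGS4 inhibition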
Target sequence (P49798 whole entry, looked up): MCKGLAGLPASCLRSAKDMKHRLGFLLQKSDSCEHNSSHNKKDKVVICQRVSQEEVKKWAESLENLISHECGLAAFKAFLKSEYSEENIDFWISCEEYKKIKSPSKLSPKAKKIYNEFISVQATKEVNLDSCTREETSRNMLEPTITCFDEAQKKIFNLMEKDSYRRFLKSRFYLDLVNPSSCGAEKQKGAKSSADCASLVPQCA
RGS4 act: RGS4 potentiation or activation. HEK293 M3R/inducible RGS4, carbachol calcium flux Fluo4; hits give low values. B-score at 10 µM. 0.92% of 310,000 active. AID 463111;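 active means B-score of the integrated calcium signal more than 4 SD below the library mean, with starting fluorescence not abnormally high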;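 further: negative B-score means reduced calcium response which marks RGS4 activation or potentiation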
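test system = M3R-expressing HEK293 line, RGS4 induced by doxycycline | probe or stimulus = carbachol at ECmax as muscarinic agonist stimulus | timing = dye loading 30 min 37 °C, buffer rest 30 min RT | signal = calcium dye Fluo4 fluorescence | evaluation = B score from integrated fluorescence ratio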
MrgX1 agonist: agonists of human MrgX1 receptor; Q96LB2; MrgX1-HEK293 cells, Fluo-4 calcium fluorescence, agonist mode; hits give high values; B-score at 10 µM; 0.44% of 310,000 active;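 active means calcium response B-score plate-corrected fluorescence ratio at least 3 library SD, with starting fluorescence B-score inside 5 SD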
Target sequence (Q96LB2 whole entry, looked up): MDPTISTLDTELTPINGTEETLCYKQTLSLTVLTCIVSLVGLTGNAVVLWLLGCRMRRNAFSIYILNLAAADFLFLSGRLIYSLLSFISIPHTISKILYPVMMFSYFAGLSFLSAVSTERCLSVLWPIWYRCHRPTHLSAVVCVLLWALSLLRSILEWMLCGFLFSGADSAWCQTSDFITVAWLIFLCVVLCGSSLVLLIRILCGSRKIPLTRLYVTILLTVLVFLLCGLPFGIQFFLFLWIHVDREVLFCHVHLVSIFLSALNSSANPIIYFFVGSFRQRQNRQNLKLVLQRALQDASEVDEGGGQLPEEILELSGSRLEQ
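Assay system: MrgX1-expressing HEK293 cells / Amount: fifteen thousand cells per well / Doses: test compound in the initial addition of three / Timing: cells plated overnight, dye loaded 0.5 h 37 °C, 0.5 h room temperature / Technique: kinetic calcium dye fluorescence, Fluo-4 NW / Control set: positive and negative controls per plate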
MrgX1 allo act: allosterically activates human MrgX1 receptor signaling; MrgX1-HEK293, Fluo-4 calcium flux, FDSS; hits give high values; B-score at 10 µM; 0.63% of 310,000 active; AID 588675;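 active means plate-corrected calcium response at least 3 library SD above typical, normal starting fluorescence, not activating the receptor alone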;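 further: compound read alongside a low EC10 to EC30 dose of BAM8-22 agonist; peak minus trough fluorescence over baseline measured at the second addition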
MrgX1 antag: blocks BAM8-22 activation of human MrgX1 receptor; 1.3% of 310,000 active; Q96LB2; MRGX1-HEK293 calcium flux, Fluo-4, BAM8-22 antagonism; hits give low values; B-score at 10 µM;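 active means calcium-response B-score plate-corrected more than 3 library SD below zero, starting fluorescence within 5 deviations, no agonist response on first addition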;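 further: peak minus trough fluorescence over baseline after final BAM8-22 challenge near maximal dose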
MrgX1 allo conf: confirmation of human MrgX1 receptor positive allosteric modulators; shares compounds with MrgX1 allo act; MrgX1-HEK293, Fluo-4 calcium fluorescence, FDSS; activation (ratio percentage), % at 10 µM; 13% of 1,200 active;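 active means ratio at least 3 SD above the weak peptide control, stable starting fluorescence, no direct agonism earlier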;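 further: compound followed by low BAM8-22 agonist challenge near EC20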
HEK293 Ca flux: MrgX1 antagonist counter-screen hit in parental HEK293 cells | fluorescence ratio F(max-min)/F0 at 10 µM | 2% of 4,000 active | AID 624111 | shares compounds with MrgX1 antag | Fluo-4 calcium fluorescence, FDSS;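 active means duplicate-averaged calcium fluorescence ratio at least three times the standard deviation of buffer wells, a nonspecific response in parental cells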
HEK293 Ca counter: MrgX1 allosteric activator counter-screen hit in parental HEK293 cells. shares compounds with MrgX1 antag. parental HEK293 calcium flux, Fluo-4 fluorescence ratio; hits give high values. fluorescence ratio F(max-min)/F0 at 10 µM. 0.4% of 4,000 active;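 active means calcium fluorescence ratio, averaged over duplicates, at least 3 SD of the buffer-well ratio, meaning a nonspecific response in receptor-free cells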;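 further: untransfected parental HEK293 lacking MrgX1 used as counterscreen for MrgX1 allosteric activators; fluorescence change taken during the second addition on a kinetic imager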
HEK293 Ca cntr2: counter-screen for MrgX1 activators: effect in parental HEK293 cells; AID 624115; fluorescence ratio F(max-min)/F0 at 10 µM; shares compounds with MrgX1 antag; 8.7% of 4,000 active; Fluo-4 calcium fluorescence (FDSS); hits give high values;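 active means calcium fluorescence ratio at least three times the spread of buffer wells, meaning a non-specific response in parental cells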
Of the large screens only hits and unclear results are named; the others gave an inactive call (follow-up assays come after a bar, where shown).

Cc1ccc(NC(=O)c2cccs2)cc1NC(=O)c1cccnc1	none
Cc1ccc(NCC(=O)Nc2ccc(Br)cc2)cc1F	MrgX1 allo act 8.06 | MrgX1 allo conf inactive | HEK293 Ca flux inactive | HEK293 Ca counter inactive | HEK293 Ca cntr2 inactive
O=C(c1nnsc1S(=O)(=O)c1ccc(Cl)cc1)N1CCOCC1	none (no result: MrgX1 agonist, MrgX1 allo act, MrgX1 antag)
CC(=O)N[C@@H]1[C@@H](O)[C@@H]2OC(c3ccccc3)OC[C@H]2O[C@@H]1N=[N+]=[N-] (stereo partly drawn)	none
CN(Cc1cnccn1)Cc1nc(Cc2ccccc2F)no1	MrgX1 allo act 10.3 | MrgX1 allo conf inactive | HEK293 Ca flux inactive | HEK293 Ca counter inactive | HEK293 Ca cntr2 inactive
O=C(Nc1ccccc1N1CCOCC1)c1cccc(NS(=O)(=O)c2ccc(F)c(F)c2)c1	MrgX1 allo act 11 | MrgX1 allo conf inactive | HEK293 Ca flux inactive | HEK293 Ca counter inactive | HEK293 Ca cntr2 inactive
CC(=Nc1ccc(O)cc1)c1sc2ccccc2c1O	MrgX1 allo act 39 | MrgX1 allo conf inactive | HEK293 Ca flux inactive | HEK293 Ca counter inactive | HEK293 Ca cntr2 inactive
Cc1cc(OCC(=O)Nc2ccccc2N2CCCC2)ccc1C(C)C	MrgX1 allo act 22.2 | MrgX1 allo conf 13.1% | HEK293 Ca flux inactive | HEK293 Ca counter inactive | HEK293 Ca cntr2 inactive
CC(C)(C)C(=O)/C(=C/c1ccc(Cl)cc1)n1cncn1	none
COc1ccc(C(=O)Nc2cc(C)nn2-c2cccc(F)c2)cc1OC	none
CC1(C)CC2CC(C)(CN2Cc2c(O)ccc3ccccc23)C1 (stereo not drawn)	MrgX1 allo act 7.4 | MrgX1 allo conf inactive | HEK293 Ca flux inactive | HEK293 Ca counter inactive | HEK293 Ca cntr2 53
CCNC(=O)OCC12CC3CC(CC(C3)C1)C2	MrgX1 allo act 9.76 | MrgX1 allo conf inactive | HEK293 Ca flux inactive | HEK293 Ca counter inactive | HEK293 Ca cntr2 inactive
Cc1ccc(-c2csc3ncnc(NCCC(=O)O)c23)cc1C	MrgX1 allo act 6.73 | MrgX1 allo conf inactive | HEK293 Ca flux inactive | HEK293 Ca counter inactive | HEK293 Ca cntr2 inactive
Cc1ccccc1N(CC(=O)NCCc1ccccc1)C(=O)c1csnn1	none
CSCC[C@H](NC(=O)N1CCn2c1nc1ccccc12)C(=O)NCc1ccccc1	none
O=C(O)CN1C(=O)/C(=C/C=C/c2ccccc2)SC1=S	none
CCOc1ccc(NC(=O)NC(=O)N(C(C)C)S(C)(=O)=O)cc1	MrgX1 allo act 10 | MrgX1 allo conf inactive | HEK293 Ca flux inactive | HEK293 Ca counter inactive | HEK293 Ca cntr2 inactive
NC(=O)Cn1nc([N+](=O)[O-])nc1Oc1ccccc1F	none
Cc1ccc(-c2[nH]ncc2C(=O)c2ccc(Br)cc2)c(O)c1	MrgX1 allo act 8.66 | MrgX1 allo conf inactive | HEK293 Ca flux inactive | HEK293 Ca counter inactive | HEK293 Ca cntr2 inactive
O=C(Nc1ccccc1C(=O)O)c1cccc(NC(=O)c2ccc(Br)o2)c1	MrgX1 allo act 17 | MrgX1 allo conf inactive | HEK293 Ca flux inactive | HEK293 Ca counter inactive | HEK293 Ca cntr2 inactive
C/C(=C\C(=O)C(F)(F)F)Nc1ccc(C)cc1	MrgX1 allo act 7.7 | MrgX1 allo conf 13% | HEK293 Ca flux inactive | HEK293 Ca counter inactive | HEK293 Ca cntr2 inactive
Cc1ccc(NC(=O)CN(C)C(=O)C2CC(=O)N(Cc3ccccc3)C2)cc1 (stereo not drawn)	none
O=c1oc(-c2ccccc2)nc2sc3c(c12)CCCC3	MrgX1 allo act 13.1 | MrgX1 allo conf inactive | HEK293 Ca flux inactive | HEK293 Ca counter inactive | HEK293 Ca cntr2 inactive
O=C(COC(=O)c1cc(Br)ccc1Cl)NC1CCCC1	MrgX1 allo act 7.99 | MrgX1 allo conf inactive | HEK293 Ca flux inactive | HEK293 Ca counter inactive | HEK293 Ca cntr2 inactive
CCOC(=O)c1cnc(SC)nc1Oc1cccc(NC(=O)c2ccc(Cl)cc2)c1	none
CC(C)c1ccc(C(N)=S)cc1	MrgX1 allo act 14.2 | MrgX1 allo conf inactive | HEK293 Ca flux inactive | HEK293 Ca counter inactive | HEK293 Ca cntr2 inactive
CCC(C)Nc1nc2c(c(=O)[nH]c(=O)n2C)n1CCOc1ccccc1 (stereo not drawn)	none
CNc1cccc2c1C(=O)c1ccccc1C2=O	none
Cc1cccc(N2C(=O)/C(=C/c3ccccn3)SC2=S)c1	none
CCOC(=O)N1CCC(NS(=O)(=O)c2ccc(C)cc2)CC1	MrgX1 allo act 8.23 | MrgX1 allo conf inactive | HEK293 Ca flux inactive | HEK293 Ca counter inactive | HEK293 Ca cntr2 inactive
CCOC(=O)Cc1csc(NC(=S)NC(=O)c2ccc(Cl)cc2)n1	MrgX1 allo act 7 | MrgX1 allo conf inactive | HEK293 Ca flux inactive | HEK293 Ca counter inactive | HEK293 Ca cntr2 inactive
Nc1nc2ccccc2n1CCOc1ccc(Cl)cc1	MrgX1 allo act 6.58 | MrgX1 allo conf inactive | HEK293 Ca flux inactive | HEK293 Ca counter inactive | HEK293 Ca cntr2 inactive
CN(C)c1ccc(N2CC(C)(C)C2=O)cc1	none
Cc1ccc(OCC(=O)Nc2ccccc2N2CCOCC2)c(C)c1	MrgX1 allo act 9.91 | MrgX1 allo conf inactive | HEK293 Ca flux inactive | HEK293 Ca counter inactive | HEK293 Ca cntr2 inactive
CCn1c(/C=C/c2ccccc2)nc2ccccc2c1=O	MrgX1 allo act 7.71 | MrgX1 allo conf inactive | HEK293 Ca flux inactive | HEK293 Ca counter inactive | HEK293 Ca cntr2 inactive
CC12CCC(=O)N1C(C(=O)N1CCN(S(=O)(=O)c3cccc(C(F)(F)F)c3)CC1)CS2 (stereo not drawn)	none
CCOC(=O)C1CCN(C(=O)c2ccccc2NC(=O)C2=C(C)OCCS2)CC1	none
Cc1cc(C)c(S(=O)(=O)Nc2ccc(O)cc2)c(C)c1	none
COc1ccccc1C(=O)NC(CCSC)C(=O)NNC(=O)c1ccncc1 (stereo not drawn)	none
CN1CCc2c(sc3nc(SCC(N)=O)n(-c4ccccc4)c(=O)c23)C1	none
COc1cccc(-n2c(C)cc(/C=C3/C(=N)N4C(=NC3=O)SN=C4S(C)(=O)=O)c2C)c1	MrgX1 allo act 32 | MrgX1 allo conf 2.0% | HEK293 Ca flux inactive | HEK293 Ca counter inactive | HEK293 Ca cntr2 inactive
